Source: ChEMBL document CHEMBL1146828, “Synthesis and biological characterisation of [3H]BBL454, a new CCK2 selective radiolabelled agonist displaying original pharmacological properties” (Bioorg Med Chem Lett, 2004)
Non-standard residues stand in square brackets, D forms with d. Residues, ends and D or L forms follow the SMILES beside them. *: point of attachment. NMeNle = CCCC[C@H](NC)C(=O)O; X1 = CCCCCNC(=O)CC(=O)*; Boc = CC(C)(C)OC(=O)*

What was measured:
[1] = tested on: CHO; experiment: Agonistic activity on arachidonic acid liberation by intact transfected CHO cells; assay type: functional, cell-based; conditions: Cricetulus griseus
Procedure, shortened: (§1)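 Functional agonism on intact CHO cells transfected with CCK2 receptors. Two read-outs were measured, inositol phosphate production and arachidonic acid liberation, each expressed as EC50.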

[2] = tested on: CHO; experiment: Agonistic activity on inositol phosphate production by intact transfected CHO cells; assay type: functional, cell-based; conditions: Cricetulus griseus; procedure, shortened: as §1
[3] = target: Gastrin/cholecystokinin type B receptor (Rattus norvegicus) (UniProt P30553); experiment: Ability to displace 1 nM [3H]pCCK-8 from rat Cholecystokinin type B receptor stably expressing in CHO cells
[4] = tested on: CHO; experiment: Compound was evaluated for binding of [3H]BBL454 to two sites in CHO cells with high affinity; assay type: functional, Cricetulus griseus
[5] = tested on: CHO; experiment: Compound was evaluated for binding of [3H]BBL454 to two sites in CHO cells with low affinity; assay type: functional, Cricetulus griseus
[6] = tested on: CHO; experiment: Compound was evaluated for maximum binding of [3H]BBL454 to two sites in CHO cells with high affinity; assay type: functional, Cricetulus griseus
[7] = target: Cholecystokinin receptor type A (Cavia porcellus); experiment: Ability to displace 1 nM [3H]pCCK-8 from Cholecystokinin type A receptor in guinea pig pancreatic membranes

Chain of Gastrin/cholecystokinin type B receptor (Rattus norvegicus) (P30553 whole entry, looked up): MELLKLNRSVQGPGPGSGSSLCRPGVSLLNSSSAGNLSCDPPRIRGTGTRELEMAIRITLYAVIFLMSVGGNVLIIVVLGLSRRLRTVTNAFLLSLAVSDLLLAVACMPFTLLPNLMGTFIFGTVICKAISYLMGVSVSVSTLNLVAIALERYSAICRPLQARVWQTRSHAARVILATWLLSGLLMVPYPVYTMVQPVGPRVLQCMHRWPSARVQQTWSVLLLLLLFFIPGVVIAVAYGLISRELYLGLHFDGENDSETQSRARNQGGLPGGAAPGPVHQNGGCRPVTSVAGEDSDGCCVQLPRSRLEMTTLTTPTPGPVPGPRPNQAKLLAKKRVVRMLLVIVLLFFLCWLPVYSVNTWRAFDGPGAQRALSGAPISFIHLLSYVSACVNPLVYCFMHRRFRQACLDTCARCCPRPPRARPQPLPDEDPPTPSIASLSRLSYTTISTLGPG

Ki [3]	Ki [7]	Compound	EC50 [1]	EC50 [2]	KD1 [4]	KD2 [5]	Bmax1 [6]
2.66 nM	3640 nM	CCCCCNC(=O)CC(=O)N[C@@H](Cc1c[nH]c2ccccc12)C(=O)N(C)[C@@H](CCCC)C(=O)N[C@@H](CC(=O)O)C(=O)N[C@@H](Cc1ccccc1)C(N)=O (X1-W[NMeNle]DF-NH2)	6.9 nM	2 nM	0.71 nM	194 nM	120 fmol/mg
2.6 nM	> 5000 nM	CCCC[C@@H](C(=O)N[C@@H](CC(=O)O)C(=O)N[C@@H](Cc1ccccc1)C(N)=O)N(C)C(=O)[C@H](Cc1c[nH]c2ccccc12)NC(=O)OC(C)(C)C (Boc-W[NMeNle]DF-NH2)					
